Sampled rows, rich in hits. Any-hit rate of the full collection: about 6.4%.
Lung fibro prol: antiproliferative effect on LL 47 fibroblasts – human, LL 47 cells, CellTiter-Glo luminescence, primary screen. LL 47 human lung fibroblast viability, ATP luminescence; active compounds read low. viability, % at 10 µM. hit rate 1.1% among 85,000. AID 719, 2007;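 active means viability at or below 50% in the single dose screen; inactive means viability above 50%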;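 further: compound exposure lasted 72 h before the ATP readout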
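Assay system: human lung fibroblast line LL 47, low passage. Input: 1,150 fibroblasts seeded per well. Times: overnight cell rest, 72 h compound treatment at 37 °C. Evaluation: % viability of median cell-only signal. Technique: luminescent ATP detection, CellTiter-Glo. Control set: cell-only wells, no compound.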
Jurkat tox 60K: cytotoxicity toward Jurkat T cells, primary screen, cytotoxicity control, cell-based, Jurkat E6.1, 60K MLSMR library; Jurkat E6.1 viability, ATP luminescence, 48 h; inhibition, % at 4 µM; hit rate 1.2% among 56,000;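 active means inhibition above the mean inhibition of all tested compounds plus 3 SD, cut at about 28% in these data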
HUVEC prolif 384: inhibitors of HUVEC proliferation, primary screen, cell-based, 384-well | CellTiter-Glo luminescence, 72 h; active compounds read low | viability, % at 10 µM (by protocol) | hit rate 1.1% among 86,000 | AID 648, 2007;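 active means viability at or below 30%; inactive means viability above 30%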
H69AR inhibit: proliferation blockers of H69AR lung cancer cells, primary screen, cell-based, human, 86K library. H69AR lung tumor viability, ATP luminescence, 72 h; active compounds read low. viability, % at 10 µM. hit rate 6% among 85,000. AID 598, 2007;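 active means viability at or below 40%; inactive means viability above 40%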;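 further: multidrug resistant small cell line overexpressing MRP-1 efflux transporter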
Of the large screens only hits and unclear results are named; the others gave an inactive call.

O=C(NC(=S)Nc1cccc(Cl)c1N1CCCC1)c1ccc(-c2cccc([N+](=O)[O-])c2)o1	none (no result: Jurkat tox 60K)
CCCn1c(NC(=O)c2cccc(C)c2C)nc2ccccc21	H69AR inhibit 25 (no result: Jurkat tox 60K)
COCc1c(C(=O)N2CCN(c3ccc(C(F)(F)F)cn3)CC2)oc2ccccc12	none (no result: Jurkat tox 60K)
CCOC(=O)N1CCC(NC(=O)c2cc3cc4cc(OC)ccc4nc3o2)CC1	H69AR inhibit 38
O=c1c2cccc3c(N4CCOCC4)ccc(c32)c2nc3ccccc3n12	H69AR inhibit 28
CC1(C)CC(NC(=O)C23CCC(C)(/C(=N/O)C2)C3(C)C)CC(C)(C)N1 (configuration not stated)	none (no result: Jurkat tox 60K)
O=C(CN1CCN(Cc2ccccc2)CC1)N1CCCc2c1c(=O)oc1ccc(O)cc21	H69AR inhibit 7.6
CCC(C)(C(=O)NC1CCCCC1)N(C(=O)C1CCC(=O)N1)c1ccc(C)cc1 (configuration not stated)	none (no result: Jurkat tox 60K)
Cc1nc2ncnn2c(N2CCCC(C(=O)Nc3ccc4c(c3)CCC4)C2)c1C (configuration not stated)	none (no result: Jurkat tox 60K)
COC(=O)c1c(C)n(-c2ccccc2)c2ccc(O)cc12	H69AR inhibit 18.7
CN(C)S(=O)(=O)c1ccc2nc(NC(=O)c3cccnc3)sc2c1	none
Cc1cc(C(=O)CSc2nnc(-c3cccnc3)n2-c2ccccc2F)c(C)n1CC1CCCO1 (configuration not stated)	none (no result: Jurkat tox 60K)
CCC(C)NC(=O)c1c(N)n(/N=C/c2ccccn2)c2nc3ccccc3nc12 (configuration not stated)	HUVEC prolif 384 12, H69AR inhibit 11
COc1ccccc1-c1c(C)nn2c(N3CCC(C(N)=O)CC3)cc(C)nc12	none (no result: Jurkat tox 60K)
Clc1ccc(-c2ccc(-c3nn4c(-c5ccco5)nnc4s3)o2)cc1	H69AR inhibit 26.3
O=C(Nc1ccc(F)cc1)N(Cc1ccco1)Cc1cc2cc3c(cc2[nH]c1=O)OCO3	H69AR inhibit 31
COc1ccc(C(=O)N(C(C)C)C(C)C)c(OC)c1	none (no result: Jurkat tox 60K)
Cc1cc(C)c(C)c(OCCCn2ccnc2)c1	none (no result: Jurkat tox 60K)
CC1(C)C(c2ccccc2)=[N+]([O-])CN1O	H69AR inhibit 34 (no result: Lung fibro prol)
Cc1sc2ncnc(Sc3nnnn3-c3ccccc3)c2c1C	Lung fibro prol 10.5, HUVEC prolif 384 25.9, H69AR inhibit 0.9
Clc1ccc(-n2nnnc2Sc2ncnc3sccc23)cc1	Lung fibro prol 48.5, Jurkat tox 60K 65.7, HUVEC prolif 384 4.6, H69AR inhibit 2.0
Cc1nonc1OCCNC(=O)C12CC3CC(CC(C3)C1)C2	none
CC1CCN(C(=O)CCCOc2ccc(Cl)cc2)CC1	none (no result: Jurkat tox 60K)
O=C(Nc1cnn(Cc2ccc(Cl)cc2Cl)c1)c1noc2c1CCCC2	none
COc1ccc(OC)c(C(=O)c2oc3ccccc3c2NC(C)=O)c1	H69AR inhibit 22.0 (no result: Lung fibro prol)
COC(=O)c1cn(NC(=O)c2cccc(OC)c2)c(=O)c2ccccc12	none (no result: Jurkat tox 60K)
OCCN1CCN(c2nc(-c3ccccc3)nc3c2oc2ccccc23)CC1	Lung fibro prol 20, HUVEC prolif 384 12, H69AR inhibit 24
O=C(c1ccco1)N1CCN(c2ncnc3scc(-c4ccccc4)c23)CC1	H69AR inhibit 40 (no result: Jurkat tox 60K)
CN1c2ccccc2-c2nc3ccccc3n2C1c1ccccn1 (configuration not stated)	none (no result: Jurkat tox 60K)
Cn1c(=O)c2c(nc(NCCCN3CCOCC3)n2Cc2ccc(Cl)cc2)n(C)c1=O	none
CCOc1cc(N2CCOCC2)c(OCC)cc1NC(=O)CCS(=O)(=O)c1ccc(Cl)cc1	none
CCn1c(SCc2c(F)cccc2Cl)nnc1-c1ccco1	none
Oc1ccc(COCc2ccccc2)c2cccnc12	Lung fibro prol 14, Jurkat tox 60K 68, H69AR inhibit 1.6
Cc1cc(C(=O)CSc2nnnn2-c2ccccc2)c(C)n1CCc1ccccc1	H69AR inhibit 18.6 (no result: Jurkat tox 60K)
C=CCn1c(Cc2csc(N)n2)nnc1SCC(=O)Nc1ccccc1C(F)(F)F	none (no result: Jurkat tox 60K)
C=C1[C@@H](C)C2[C@H](Cc3ccccc3)NC(=O)[C@]23OC(=O)CC[C@H](O)CCC[C@H](C)C/C=C/[C@H]3[C@@H]1O (some centres not stated)	Lung fibro prol 25.1, HUVEC prolif 384 15.3, H69AR inhibit 37.9 (no result: Jurkat tox 60K)
COc1cc(/C=C2/C(=N)N3C=CSC3=NC2=O)ccc1OCCCOc1cc(C)ccc1C	HUVEC prolif 384 15, H69AR inhibit 19 (no result: Jurkat tox 60K)
Cc1ccc(OC(=O)c2cccc(C(=O)Oc3ccc(C)cn3)n2)nc1	none
COc1cc(C2Nc3ccc4ncccc4c3C3=C2C(=O)CCC3)ccc1O (configuration not stated)	Jurkat tox 60K 80.9, H69AR inhibit 28.5
COc1ccc2c(c1)CC/C(=C\C=C\c1ccccc1)C2=O	none (no result: Jurkat tox 60K)
O=C(c1ccco1)N1CCN(C(c2coc3ccc(Cl)cc3c2=O)c2nnnn2C2CCCC2)CC1 (configuration not stated)	H69AR inhibit 14.3 (no result: Jurkat tox 60K)
O=C(N/N=C/c1ccc([N+](=O)[O-])s1)c1ccccc1Br	H69AR inhibit 16 (no result: Jurkat tox 60K)
CC(C)c1nnc(SCC(=O)NCCC2=CCCCC2)n1N	none (no result: Jurkat tox 60K)
O=S(=O)(Nc1ccc2c(c1)OCCO2)c1ccc(F)cc1	none (no result: Jurkat tox 60K)
CCC(C)N(NC(C)=O)c1nc(Cl)nc(NC(C)(C)C)n1 (configuration not stated)	none (no result: Jurkat tox 60K)
O=c1cc(O)c2c(=O)n(-c3ccccc3)c3ccccc3c2o1	H69AR inhibit 12.4
COc1cc(C2c3c(oc4ccc(C)cc4c3=O)C(=O)N2c2cc(C)ccn2)cc(OC)c1OC (configuration not stated)	H69AR inhibit 32.1
O=C(CSc1nc2ccccc2[nH]1)Nc1cc(C(F)(F)F)ccc1N1CCOCC1	H69AR inhibit 31.1
COc1ccc(Cn2nnnc2C(c2cccnc2)N2CCN(c3ccc(O)cc3)CC2)cc1 (configuration not stated)	none
O=S(=O)(/C=C/c1ccccc1)N1CCN(c2ccccc2)CC1	none
O=C(Oc1c(Cl)cc(Cl)c2cccnc12)c1ccco1	Lung fibro prol 43.1, H69AR inhibit 1.8 (no result: Jurkat tox 60K)
COC(=O)c1cc(COc2ccc3oc(C)c(C(=O)OC(C)C)c3c2)c(C)o1	none (no result: Jurkat tox 60K)
CCC(C)NS(=O)(=O)c1ccc(OCC(=O)N2CCCC2)cc1 (configuration not stated)	none (no result: Jurkat tox 60K)
CCOc1ccc2[nH]c(=O)c(CN(Cc3ccc(F)cc3)C(=O)c3ccco3)cc2c1	H69AR inhibit 16
Cc1onc(-c2ccccc2)c1C(=O)Nc1cc(C(F)(F)F)ccc1N1CCOCC1	Lung fibro prol 47.6, Jurkat tox 60K 87.4, H69AR inhibit 22.7
CC(=O)Cc1nsc(NC(=O)c2ccc(-c3cccc(C(F)(F)F)c3)o2)n1	H69AR inhibit 21.4
COc1ccc(C(=O)Cn2c(Br)nc3c2c(=O)n(C)c(=O)n3C)cc1OC	none (no result: Jurkat tox 60K)
COCCCNC(=O)c1ccc(Cn2c(=O)c3ccccc3n(Cc3ccccc3C)c2=O)cc1	H69AR inhibit 18.8 (no result: Jurkat tox 60K)
COCCCNC(=O)c1ccc(Cn2c(=O)c3ccccc3n(Cc3ccccc3C#N)c2=O)cc1	H69AR inhibit 18.3 (no result: Jurkat tox 60K)
NS(=O)(=O)c1ccc(Nc2nc(-c3ccc(O)cc3O)cs2)cc1	none (no result: Jurkat tox 60K)
CN(C)c1ccc(-c2nn3c(-c4ccccc4Cl)nnc3s2)cc1	Jurkat tox 60K 82.2, H69AR inhibit 30.4
CCN(CC)C(=O)C1CCN(Cc2ccc(Br)cc2)CC1	none
O=c1[nH]n(-c2cccc3cccnc23)c(=O)c2ccccc12	none (no result: H69AR inhibit)
CCCNc1nc2c(c(=O)n(C)c(=O)n2C)n1CCc1ccccc1	none
CN(CCCC(=O)Nc1ccncc1)S(=O)(=O)c1ccc(Cl)cc1	Jurkat tox 60K 44.8
O=C(Nc1cnn(Cc2ccc(Cl)cc2Cl)c1)c1cc(-c2cccs2)on1	H69AR inhibit 19.4
CCOc1ccc(CC(=O)Nc2c(C(N)=O)oc3ccccc23)cc1OCC	none (no result: Lung fibro prol, HUVEC prolif 384, H69AR inhibit)
N#CCCN1CCN(Cc2cc(-c3ccccc3)ccc2O)CC1	none
CCN(CC)c1ccc2c(c1)CCCN2	none (no result: Lung fibro prol, HUVEC prolif 384, H69AR inhibit)
Oc1ccc(-c2cn3c(n2)SCC3)cc1O	none (no result: Jurkat tox 60K)

Source: PubChem BioAssay (several laboratories)
